# Assay results of several laboratories.
# Lines come from different studies, so protocols differ.
# Target: Serine/threonine-protein kinase PRP4 homolog (PRPF4B, Homo sapiens, UniProt Q13523)
Compound,assay,setting,remaining binding [%]
COc1cnc(Nc2cccc(S(N)(=O)=O)c2)nc1N1CCN(c2ccccc2)C(=O)C1,"binding, competition with immobilised ligand",1 µM,100
O=C(NCC1CCOCC1)c1n[nH]cc1NC(=O)c1c(F)cccc1F,"binding, competition with immobilised ligand",1 µM,100
C[C@@H]1CN(c2cc(-c3nn(C)c4ccc(OC5(C)CC5)cc34)ncn2)C[C@H](C)O1,"cell-free assay, competition with immobilised ligand",1 µM,100
CN(c1nccc(-c2cnn3ncccc23)n1)C1CC1,binding,1 µM,100
FC(F)(F)c1ccc2c(c1)nc(-c1cccnc1)n2C1CC1,"cell-free assay, competition with immobilised ligand",1 µM,98
O=C(c1ccc(Nc2nccc(-c3cc4ccccc4s3)n2)cc1)N1CCC(N2CCCC2)CC1,"binding, competition with immobilised ligand",1 µM,6.3
CS(=O)(=O)N1CCCC(NC(=O)[C@H](CCC2CCCCC2)NC(=O)c2ccc(CNc3ncnc4c3nnn4-c3ccccc3)cc2)C1 (stereo partly shown),"cell-free assay, competition with immobilised ligand",0.1 µM,60
O=C(NCCCN1CCOCC1)c1ccc(Nc2ncc(Cl)c(-c3ccc(Cl)s3)n2)cc1,"binding, competition with immobilised ligand",1 µM,22
CN(C)c1nccc(-c2cnn3ncccc23)n1,binding,1 µM,86
CNC(=O)[C@@H]1CC[C@@H](n2c(-c3ccc4cnccc4c3)nc3ccc(C(=O)NCc4cccc(C(N)=O)c4)cc32)C1,"binding, competition with immobilised ligand",1 µM,100
O=c1nc(-c2ccccn2)sc2ccccc12,"binding, competition with immobilised ligand",1 µM,71
N[C@@H]1CCN(c2nccc(-c3cnn4ncccc34)n2)C1,binding,1 µM,100
Nc1ncc2c(n1)-c1c([nH]c3ccc(C#CC4CC4)cc13)CCCC2,"binding, competition with immobilised ligand",1 µM,80
FC(F)(F)Oc1cccc(-c2cnc3ccc(-c4ccncc4)nn23)c1,"cell-free assay, competition with immobilised ligand",5 µM,71
C[C@H]1CCN(c2nccc(-c3cnn4ncccc34)n2)C1,binding,1 µM,53
C[C@@H]1CN(c2cc(-c3n[nH]c4ccc(OC5(C)CC5)cc34)ncn2)C[C@H](C)O1,"cell-free assay, competition with immobilised ligand",0.1 µM,83
F[C@@H]1CCN(c2nccc(-c3cnn4ncccc34)n2)C1,binding,1 µM,100
O=C(NCc1ncc(C(F)(F)F)cc1Cl)c1ccc2c(c1)C1(CCS(=O)(=O)CC1)[C@@H](C1CC1)N2S(=O)(=O)c1ccc(F)cc1,"cell-free assay, competition with immobilised ligand",1 µM,84
COc1ncc2cc3ccccc3nc2c1C#N,"cell-free assay, competition with immobilised ligand",5 µM,100
C[C@@H](c1ccc(-n2cnc3c(N)ncnc32)cc1)N1CCc2nn(C)c(Cc3ccccc3)c2C1=O,"binding, competition with immobilised ligand",0.1 µM,100
CC1CCCN1c1nccc(-c2cnn3ncccc23)n1 (stereo not shown),binding,1 µM,100
O=C(c1ccc(Nc2ncc(Cl)c(-c3cc4ccccc4s3)n2)cc1)N1CCC(N2CCCC2)CC1,"binding, competition with immobilised ligand",1 µM,3.7
